Data reported in ChEMBL document CHEMBL5303300, “EUbOPEN Chemogenomics Library - Multiplex” (2023).
Values joined by “and” are separate entries in the source; they are usually repeats but may differ in a detail not shown here. Identical values can stand only once.

Test system: HEK-293T
Assay: Multiplex assay against HEK293T
Type: toxicity, cell-based
Details: human, number of replicates 2
How it was run: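 With compound added, live cells were imaged on a CQ1 microscope at 37°C and 5% CO2; staining with Hoechst33342, BioTracker Green Microtubule Cytoskeleton Dye, MitoTracker Red and Annexin V Alexa Fluor 680 had been done at seeding. The CellPathfinder machine-learning gating scheme split cells into Hoechst high-intensity objects or normal cells, normal cells into healthy, pyknosed or fragmented nuclei, and pyknosed cells into mitotic or apoptotic. The tubulin, mitochondrial-mass and membrane-permeability phenotypes are per cents of healthy-nucleus cells.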

[1] = 12 h, 1 µM, compound concentration 1 uM
[2] = 12 h, 10 µM, compound concentration 10 uM
[3] = 24 h, 1 µM, compound concentration 1 uM
[4] = 24 h, 10 µM, compound concentration 10 uM
[5] = 48 h, 1 µM, compound concentration 1 uM
[6] = 48 h, 10 µM, compound concentration 10 uM

SMILES: COc1ccc2cc(S(=O)(=O)N[C@H](CC(=O)N[C@H](Cc3ccc(CN4[C@H](C)CCC[C@@H]4C)cc3)C(=O)N(C)C(C)C)c3ccc4c(c3)OCO4)ccc2c1.Cl
- Population Apoptotic (%) [1]: 40% and 62%
- Population Fragmented Nuclei (%) [1]: 2% and 1%
- Population Healthy Nuclei (%) [1]: 85% and 84%
- Population Hoechst High Intensity Objects (%) [1]: 5% and 6%
- Population Membrane Permeable-Phenotype (%) [1]: 5%
- Population Mitochondria Different-Phenotype (%) [1]: 29% and 26%
- Population Mitotic Cells (%) [1]: 59% and 37%
- Population Normal (%) [1]: 94% and 93%
- Population Pyknosed Nuclei (%) [1]: 11% and 13%
- Population Tubulin-Different-Phenotype (%) [1]: 86% and 85%
- Total Cell Count [1]: 531 and 472
- Population Apoptotic (%) [2]: 76% and 70%
- Population Fragmented Nuclei (%) [2]: 1% and 3%
- Population Healthy Nuclei (%) [2]: 82% and 83%
- Population Hoechst High Intensity Objects (%) [2]: 10% and 9%
- Population Membrane Permeable-Phenotype (%) [2]: 1% and 4%
- Population Mitochondria Different-Phenotype (%) [2]: 82% and 70%
- Population Mitotic Cells (%) [2]: 23% and 29%
- Population Normal (%) [2]: 89% and 90%
- Population Pyknosed Nuclei (%) [2]: 15% and 12%
- Population Tubulin-Different-Phenotype (%) [2]: 85% and 82%
- Total Cell Count [2]: 395 and 352
- Population Apoptotic (%) [3]: 52% and 56%
- Population Fragmented Nuclei (%) [3]: 5%
- Population Healthy Nuclei (%) [3]: 86% and 83%
- Population Hoechst High Intensity Objects (%) [3]: 6% and 9%
- Population Membrane Permeable-Phenotype (%) [3]: 4%
- Population Mitochondria Different-Phenotype (%) [3]: 19% and 22%
- Population Mitotic Cells (%) [3]: 47% and 43%
- Population Normal (%) [3]: 93% and 90%
- Population Pyknosed Nuclei (%) [3]: 7% and 10%
- Population Tubulin-Different-Phenotype (%) [3]: 74% and 73%
- Total Cell Count [3]: 766 and 588
- Population Apoptotic (%) [4]: 80% and 69%
- Population Fragmented Nuclei (%) [4]: 2% and 5%
- Population Healthy Nuclei (%) [4]: 76% and 75%
- Population Hoechst High Intensity Objects (%) [4]: 10% and 15%
- Population Membrane Permeable-Phenotype (%) [4]: 1% and 2%
- Population Mitochondria Different-Phenotype (%) [4]: 88% and 86%
- Population Mitotic Cells (%) [4]: 19% and 30%
- Population Normal (%) [4]: 89% and 84%
- Population Pyknosed Nuclei (%) [4]: 20% and 19%
- Population Tubulin-Different-Phenotype (%) [4]: 78% and 75%
- Total Cell Count [4]: 417 and 393
- Population Apoptotic (%) [5]: 18% and 44%
- Population Fragmented Nuclei (%) [5]: 10% and 8%
- Population Healthy Nuclei (%) [5]: 84% and 85%
- Population Hoechst High Intensity Objects (%) [5]: 8% and 9%
- Population Membrane Permeable-Phenotype (%) [5]: 6% and 3%
- Population Mitochondria Different-Phenotype (%) [5]: 5% and 4%
- Population Mitotic Cells (%) [5]: 81% and 55%
- Population Normal (%) [5]: 91% and 90%
- Population Pyknosed Nuclei (%) [5]: 4% and 6%
- Population Tubulin-Different-Phenotype (%) [5]: 44% and 41%
- Total Cell Count [5]: 1592 and 1105
- Population Apoptotic (%) [6]: 88% and 78%
- Population Fragmented Nuclei (%) [6]: 6% and 9%
- Population Healthy Nuclei (%) [6]: 81% and 80%
- Population Hoechst High Intensity Objects (%) [6]: 14% and 17%
- Population Membrane Permeable-Phenotype (%) [6]: 2% and 3%
- Population Mitochondria Different-Phenotype (%) [6]: 78% and 79%
- Population Mitotic Cells (%) [6]: 12% and 21%
- Population Normal (%) [6]: 85% and 82%
- Population Pyknosed Nuclei (%) [6]: 11% and 10%
- Population Tubulin-Different-Phenotype (%) [6]: 84% and 87%
- Total Cell Count [6]: 498 and 427

SMILES: CS(=O)(=O)c1ccc(C(=O)Nc2cc(F)cc(COc3cc(F)c(Br)cc3CN3CC[C@H](O)C3)c2)c(Cl)c1.O=CO
- Population Apoptotic (%) [1]: 74% and 64%
- Population Healthy Nuclei (%) [1]: 75% and 74%
- Population Normal (%) [1]: 90%
- Population Pyknosed Nuclei (%) [1]: 18% and 22%
- Total Cell Count [1]: 602 and 632
- Population Apoptotic (%) [2]: 73% and 77%
- Population Healthy Nuclei (%) [2]: 78%
- Population Normal (%) [2]: 93% and 88%
- Total Cell Count [2]: 459 and 415
- Population Apoptotic (%) [3]: 64% and 68%
- Population Healthy Nuclei (%) [3]: 79% and 75%
- Population Normal (%) [3]: 92% and 89%
- Total Cell Count [3]: 818 and 876
- Population Apoptotic (%) [4]: 72% and 81%
- Population Healthy Nuclei (%) [4]: 76%
- Population Normal (%) [4]: 92% and 86%
- Total Cell Count [4]: 492 and 449
- Population Apoptotic (%) [5]: 52% and 51%
- Population Healthy Nuclei (%) [5]: 76% and 82%
- Population Normal (%) [5]: 92% and 91%
- Population Pyknosed Nuclei (%) [5]: 3% and 4%
- Total Cell Count [5]: 1931 and 1977
- Population Apoptotic (%) [6]: 75% and 74%
- Population Healthy Nuclei (%) [6]: 68%
- Population Normal (%) [6]: 83%
- Population Pyknosed Nuclei (%) [6]: 18%
- Total Cell Count [6]: 551 and 447

SMILES: CCOC(=O)Nc1cc(-c2ccc(C)c(NS(C)(=O)=O)c2)nn2c(C)nnc12
- Population Apoptotic (%) [2]: 36% and 38% and 52% and 40%
- Population Fragmented Nuclei (%) [2]: 2% and 3%
- Population Healthy Nuclei (%) [2]: 78% and 74% and 75% and 79%
- Population Hoechst High Intensity Objects (%) [2]: 4% and 3%
- Population Membrane Permeable-Phenotype (%) [2]: 5% and 11% and 2%
- Population Mitochondria Different-Phenotype (%) [2]: 15% and 28% and 21% and 20%
- Population Mitotic Cells (%) [2]: 63% and 61% and 47% and 59%
- Population Normal (%) [2]: 95% and 96%
- Population Pyknosed Nuclei (%) [2]: 19% and 22% and 21% and 17%
- Population Tubulin-Different-Phenotype (%) [2]: 56% and 71% and 58% and 55%
- Total Cell Count [2]: 892 and 664 and 646 and 672
- Population Apoptotic (%) [4]: 40% and 25% and 30% and 24%
- Population Fragmented Nuclei (%) [4]: 3% and 4% and 2%
- Population Healthy Nuclei (%) [4]: 82% and 86% and 84% and 85%
- Population Hoechst High Intensity Objects (%) [4]: 5% and 4%
- Population Membrane Permeable-Phenotype (%) [4]: 3% and 0% and 1%
- Population Mitotic Cells (%) [4]: 59% and 75% and 69%
- Population Normal (%) [4]: 94% and 95%
- Population Pyknosed Nuclei (%) [4]: 13% and 9% and 12% and 10%
- Population Tubulin-Different-Phenotype (%) [4]: 32% [middle of 4 runs]
- Total Cell Count [4]: 755 and 1187 and 821 and 806
- Population Apoptotic (%) [6]: 25% and 42% and 30% and 29%
- Population Fragmented Nuclei (%) [6]: 9% and 5% and 7% and 6%
- Population Healthy Nuclei (%) [6]: 83% and 79% and 80% and 82%
- Population Hoechst High Intensity Objects (%) [6]: 5% and 9%
- Population Membrane Permeable-Phenotype (%) [6]: 0% and 1%
- Population Mitotic Cells (%) [6]: 75% and 57% and 69% and 70%
- Population Normal (%) [6]: 94% and 90%
- Population Pyknosed Nuclei (%) [6]: 7% and 15% and 11%
- Total Cell Count [6]: 1217 and 690 and 964 and 833
